Source: ChEMBL document CHEMBL2203109, “3-Phenyl substituted 6,7-dimethoxyisoquinoline derivatives as FtsZ-targeting antibacterial agents” (Bioorg Med Chem, 2012)
≈ marks a conversion by molar mass, not a printed value.

How the values were obtained:
Format in all cases: functional
Enterococcus faecalis [1] = assay: Antibacterial activity against log-phase vancomycin-resistant Enterococcus faecalis ATCC 51575 assessed as growth inhibition after 24 hrs by broth microdilution method; conditions: ATCC 51575, 24 h
Method in brief: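 CLSI broth microdilution in brain–heart infusion broth; log-phase bacteria at 10^5 CFU/mL, two-fold serial dilutions 64 to 0.031 μg/mL; 24 h aerobic incubation at 37 °C; OD600 read-out; MIC taken as lowest concentration inhibiting growth ≥90%.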

Enterococcus faecalis [2] = assay: Antibacterial activity against log-phase vancomycin-sensitive Enterococcus faecalis ATCC 19433 assessed as growth inhibition after 24 hrs by broth microdilution method; conditions: ATCC 19433, 24 h
Method in brief: (§1)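 CLSI broth microdilution. Log-phase bacteria at 10^5 CFU/mL with two-fold serial dilutions (64 to 0.031 μg/mL). S. aureus tested in cation-adjusted Mueller-Hinton broth; E. faecalis in brain–heart infusion broth. Aerobic incubation 24 h at 37 °C. OD600 read; MIC is the lowest concentration giving ≥90% growth inhibition.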

Staphylococcus aureus [3] = assay: Antibacterial activity against log-phase methicillin-resistant Staphylococcus aureus ATCC 33591 assessed as growth inhibition after 24 hrs by broth microdilution method; conditions: ATCC 33591, 24 h
Method in brief: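 CLSI broth microdilution; 10^5 CFU/mL log-phase bacteria in cation-adjusted Mueller-Hinton broth with 2% NaCl, two-fold serial dilutions from 64 to 0.031 μg/mL; aerobic incubation 24 h at 37 °C; growth read as OD600; MIC = lowest concentration giving ≥90% growth inhibition.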

Staphylococcus aureus [4] = assay: Antibacterial activity against log-phase methicillin-sensitive Staphylococcus aureus 8325-4 assessed as growth inhibition after 24 hrs by broth microdilution method; conditions: 8325-4, 24 h; method in brief: as §1

Structure (SMILES)	MIC90 (Enterococcus faecalis [1]) [mg/L]	MIC90 (Enterococcus faecalis [2]) [mg/L]	MIC90 (Staphylococcus aureus [3]) [mg/L]	MIC90 (Staphylococcus aureus [4]) [mg/L]
CN(C)[C@@H]1C(O)=C(C(N)=O)C(=O)[C@@]2(O)C(O)=C3C(=O)c4c(O)cccc4[C@@](C)(O)[C@H]3C[C@@H]12 [TETRACYCLINE]	> 64	0.5 (≈ 1.13 µM)	64 (≈ 144 µM)	0.06 (≈ 0.135 µM)
COc1cc2cc(-c3cccc(C(C)(C)C)c3)[n+](C)c(C)c2cc1OC.[I-]	64	64	16	16
COc1cc2cc(-c3cccc(-c4ccccc4)c3)nc(C)c2cc1OC	> 64	> 64	> 64	> 64
COc1cc2cc(-c3cccc(-c4ccccc4)c3)[n+](C)cc2cc1OC.[I-]	> 64	> 64	64	16
CCC[C@@H]1C[C@@H](C(=O)N[C@@H]([C@H]2O[C@H](SC)[C@H](O)[C@@H](O)[C@H]2O)[C@H](C)Cl)N(C)C1 [CLINDAMYCIN]	> 64	2 (≈ 4.71 µM)	> 64	0.03 (≈ 0.0706 µM)
COc1ccc2c(c[n+](C)c3c4cc5c(cc4ccc23)OCO5)c1OC [CHELERYTHRINE]	32	32	4	4
COc1cc2cc(-c3cccc(-c4ccccc4)c3)nc(CCN)c2cc1OC	> 64	16 (≈ 41.6 µM)	4 (≈ 10.4 µM)	4 (≈ 10.4 µM)
CNc1nc(-c2cccc(-c3ccccc3)c2)cc2cc(OC)c(OC)cc12	> 64	> 64	> 64	> 64
CC[C@H]1OC(=O)[C@H](C)[C@@H](O[C@H]2C[C@@](C)(OC)[C@@H](O)[C@H](C)O2)[C@H](C)[C@@H](O[C@@H]2O[C@H](C)C[C@H](N(C)C)[C@H]2O)[C@](C)(O)C[C@@H](C)C(=O)[C@H](C)[C@@H](O)[C@]1(C)O [ERYTHROMYCIN]	> 64	1 (≈ 1.36 µM)	> 64	0.1 (≈ 0.136 µM)
COc1cc(-c2cc3cc(OC)c(OC)c(OC)c3c(C)n2)cc(-c2ccc(-c3ccccc3)cc2)c1OC	> 64	> 64	> 64	> 64
C[n+]1cc2c3c(ccc2c2ccc4cc5c(cc4c21)OCO5)OCO3 [SANGUINARIUM]	16	8	2	2
COc1cc2cc(-c3cccc(-c4ccccc4)c3)[n+](C)c(N(C)C)c2cc1OC.[I-]	64	64	32	8
COc1cc2cc(-c3cccc(-c4ccccc4)c3)[n+](C)c(C)c2cc1OC.[I-]	> 64	> 64	32	16
COc1cc(-c2cc3cc(OC)c(OC)c(OC)c3c(C)[n+]2C)cc(-c2ccc(-c3ccccc3)cc2)c1OC.[I-]	4	–	–	1
COc1cc2cc(-c3cccc(-c4ccccc4)c3)nc(C#N)c2cc1OC	> 64	> 64	> 64	> 64
COc1cc2cc(-c3cccc(-c4ccccc4)c3)nc(N(C)C)c2cc1OC	> 64	> 64	> 64	> 64
Cc1onc(-c2ccccc2)c1C(=O)N[C@@H]1C(=O)N2[C@@H]1SC(C)(C)[C@@H]2C(=O)O [OXACILLIN]	> 64	8 (≈ 19.9 µM)	> 64	0.06 (≈ 0.149 µM)
COc1cc2cc(-c3cccc(-c4ccc(-c5ccccc5)cc4)c3)nc(C)c2cc1OC	> 64	> 64	> 64	> 64
COc1cc2cc(-c3cccc(-c4ccccc4)c3)[n+](C)c(C)c2c(OC)c1OC.[I-]	32	32	8	8
COc1cc2cc(-c3cccc(-c4ccccc4)c3)nc(C)c2c(OC)c1OC	> 64	> 64	> 64	> 64
